The values below come from paper PMC2556891 (ACS chemical biology, 2008).

One data set has as its target ClC-ec1 (Escherichia coli, UniProt P37019). In words: Chloride flux assay with ClC-ec1 reconstituted in vesicles. Type of data set: biochemical.
The target in data set [1] is T1, ClC-0 (Torpedo marmorata, UniProt P21564).
T1 sequence (P21564 1-805): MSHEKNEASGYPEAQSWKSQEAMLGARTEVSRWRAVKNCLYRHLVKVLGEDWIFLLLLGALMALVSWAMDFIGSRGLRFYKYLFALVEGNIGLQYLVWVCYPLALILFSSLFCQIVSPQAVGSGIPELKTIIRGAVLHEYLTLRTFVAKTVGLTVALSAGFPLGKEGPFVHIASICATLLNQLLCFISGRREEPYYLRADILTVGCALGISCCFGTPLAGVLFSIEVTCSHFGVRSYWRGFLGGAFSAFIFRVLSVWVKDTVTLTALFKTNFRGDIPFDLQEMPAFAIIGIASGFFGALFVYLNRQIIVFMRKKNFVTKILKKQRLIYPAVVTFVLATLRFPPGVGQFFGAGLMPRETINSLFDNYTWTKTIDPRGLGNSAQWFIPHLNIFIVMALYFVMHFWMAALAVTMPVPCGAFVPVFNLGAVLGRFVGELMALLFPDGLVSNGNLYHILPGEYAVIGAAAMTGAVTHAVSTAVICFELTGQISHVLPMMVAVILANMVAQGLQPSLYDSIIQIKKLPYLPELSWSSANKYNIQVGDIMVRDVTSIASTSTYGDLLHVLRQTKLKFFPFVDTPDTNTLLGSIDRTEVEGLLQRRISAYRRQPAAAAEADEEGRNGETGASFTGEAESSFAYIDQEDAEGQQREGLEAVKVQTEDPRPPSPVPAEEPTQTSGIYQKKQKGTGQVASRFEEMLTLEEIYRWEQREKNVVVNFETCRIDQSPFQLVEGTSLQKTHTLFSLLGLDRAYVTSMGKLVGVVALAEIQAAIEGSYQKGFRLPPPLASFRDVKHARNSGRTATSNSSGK
Description: ClC-0 currents, inside-out patches from Xenopus oocytes. The format is cell-based. The following applies: intracellular application, various concentrations. In outline:
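Defolliculated Xenopus oocytes injected with 27.5 nL ClC-0 RNA (~500 ng/μL) and kept at 16 °C for 2-7 days. Test compound delivered by microfluidic switching. Holding at 0 mV; every 5 s step to +50 mV (50 ms) then −100 mV (50 ms). Instantaneous −100 mV current taken over time as I/Io; initial inhibition rate fitted; 3-5 oocytes; mean ± SEM.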

Data set [2] addresses T1, ClC-0. The note with it: cited from earlier work.
For the next data set, the target named is T2, ClC-Ka (Homo sapiens, UniProt P51800).
T2 sequence (P51800 1-687): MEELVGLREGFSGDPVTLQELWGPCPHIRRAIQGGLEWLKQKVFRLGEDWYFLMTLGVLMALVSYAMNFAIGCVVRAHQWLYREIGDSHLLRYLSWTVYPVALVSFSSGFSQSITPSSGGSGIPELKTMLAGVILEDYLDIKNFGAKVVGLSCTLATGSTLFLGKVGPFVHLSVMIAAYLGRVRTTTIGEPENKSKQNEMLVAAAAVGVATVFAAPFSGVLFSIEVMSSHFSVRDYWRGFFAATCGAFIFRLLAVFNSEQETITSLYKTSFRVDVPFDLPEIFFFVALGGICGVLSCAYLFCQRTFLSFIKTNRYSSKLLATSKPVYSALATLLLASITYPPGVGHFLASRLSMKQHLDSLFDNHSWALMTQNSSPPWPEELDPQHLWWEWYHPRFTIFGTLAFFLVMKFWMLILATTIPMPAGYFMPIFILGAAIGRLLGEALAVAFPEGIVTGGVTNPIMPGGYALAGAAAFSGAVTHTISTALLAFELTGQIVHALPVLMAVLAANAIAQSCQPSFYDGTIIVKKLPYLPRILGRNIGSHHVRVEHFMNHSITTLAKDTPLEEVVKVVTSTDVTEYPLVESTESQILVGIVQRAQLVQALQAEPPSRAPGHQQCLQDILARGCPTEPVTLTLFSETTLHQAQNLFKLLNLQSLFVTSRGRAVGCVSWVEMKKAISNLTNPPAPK
T2 sequence (Q8WZ55 1-320 Y98A partner): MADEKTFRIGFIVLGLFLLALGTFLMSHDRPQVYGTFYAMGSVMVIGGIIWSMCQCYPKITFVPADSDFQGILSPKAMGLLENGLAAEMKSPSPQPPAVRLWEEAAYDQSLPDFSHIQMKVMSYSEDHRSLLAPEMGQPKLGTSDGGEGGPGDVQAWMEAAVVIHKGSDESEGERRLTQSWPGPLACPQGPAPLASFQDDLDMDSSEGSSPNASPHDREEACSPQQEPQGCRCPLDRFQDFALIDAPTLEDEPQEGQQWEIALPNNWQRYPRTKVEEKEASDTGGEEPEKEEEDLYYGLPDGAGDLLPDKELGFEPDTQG
The following applies: cited from earlier work.

In the next data set the target is T3, ClC-Ka N68D (Homo sapiens, UniProt P51800, N68D).
T3 sequence (P51800 1-687 N68D): T2 sequence (P51800 1-687) with N68D
T3 sequence (Q8WZ55 1-320 Y98A partner): T2 sequence (Q8WZ55 1-320 Y98A partner)
The following applies: cited from earlier work.

Data set [3] can be described thus: Stability of DIDS in aqueous solution by reversed-phase HPLC. The format is physicochemical.
The mark [4] stands for this setting: Hill fit of ClC-ec1 chloride flux inhibition.

Residue numbers refer to the chain shown, from its start.

Chain of ClC-ec1 (P37019 whole entry): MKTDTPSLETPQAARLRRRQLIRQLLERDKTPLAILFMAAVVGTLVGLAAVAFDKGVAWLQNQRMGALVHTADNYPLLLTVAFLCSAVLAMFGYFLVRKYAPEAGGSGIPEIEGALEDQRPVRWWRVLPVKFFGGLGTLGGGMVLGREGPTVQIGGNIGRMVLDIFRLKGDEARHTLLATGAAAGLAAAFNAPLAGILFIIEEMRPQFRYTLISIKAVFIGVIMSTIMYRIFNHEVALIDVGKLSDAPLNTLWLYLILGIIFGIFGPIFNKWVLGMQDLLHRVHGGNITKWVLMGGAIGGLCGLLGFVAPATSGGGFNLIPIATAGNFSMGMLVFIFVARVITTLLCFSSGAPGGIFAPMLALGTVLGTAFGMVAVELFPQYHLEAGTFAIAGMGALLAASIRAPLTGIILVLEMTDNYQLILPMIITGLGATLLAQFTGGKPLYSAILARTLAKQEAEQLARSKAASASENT

On to `Nc1ccc(C=Cc2ccc(N)cc2S(=O)(=O)O)c(S(=O)(=O)O)c1` [DADS, 4,4′-diaminostilbene-2,2′-disulfonic acid], for which the “effect on ClC-ec1 activity” value at ClC-ec1 (at concentrations as high as 2 mM) was “does not affect”. In addition, the “effect on ClC-0” value on ClC-0 [1] is listed as “no effect”.
In the case of `O=S(=O)(O)c1cc(N=C=S)ccc1C=Cc1ccc(N=C=S)cc1S(=O)(=O)O` [DIDS, 4,4′-diisothiocyanatostilbene-2,2′-disulfonic acid], the “reversibility of ClC-0 inhibition” value on ClC-0 [2] is “irreversible”. Besides, on ClC-ec1 (setting [4]), the “(A/Ao)max” value is recorded as 1.08 and the Hill coefficient n is recorded as 2. Also, the “reversibility of ClC-Ka inhibition from the extracellular side” value on ClC-Ka is reported as “slowly reversible”. The “decrease of apparent affinity by N68D mutation in ClC-Ka” value at ClC-Ka N68D was 10 fold. Also, in data set [3] (after 3 h in aqueous solution), the “stability in aqueous solution (reversed-phase HPLC)” value is “single peak”. In addition, the “stability in solution (HPLC)” value in data set [3] (after 48 h) was “no DIDS was apparent”. The “stability in solution (HPLC)” value in data set [3] (within 24 h in solution) is “partially decomposed”.
